Bioassay records deposited in PubChem by Johns Hopkins Ion Channel Center.
TRPC6 inhibitor: mouse TRPC6 channel inhibitors, primary screen, cell-based, HEK293, membrane potential dye; ACh-evoked depolarization; hits give low values; B-score at 10 µM; AID 2553, 2010; Short transient receptor potential channel 6 (Mus musculus), Q61143; 310,000 tested, 1.1% active;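 active = B-score under library mean minus 3 SD, initial fluorescence not abnormally high, positive integrated signal ratio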;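 also: B-score derived from integrated fluorescence ratio over the kinetic read; more negative B-score means stronger inhibition of depolarization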
Target sequence (Q61143 whole entry, looked up): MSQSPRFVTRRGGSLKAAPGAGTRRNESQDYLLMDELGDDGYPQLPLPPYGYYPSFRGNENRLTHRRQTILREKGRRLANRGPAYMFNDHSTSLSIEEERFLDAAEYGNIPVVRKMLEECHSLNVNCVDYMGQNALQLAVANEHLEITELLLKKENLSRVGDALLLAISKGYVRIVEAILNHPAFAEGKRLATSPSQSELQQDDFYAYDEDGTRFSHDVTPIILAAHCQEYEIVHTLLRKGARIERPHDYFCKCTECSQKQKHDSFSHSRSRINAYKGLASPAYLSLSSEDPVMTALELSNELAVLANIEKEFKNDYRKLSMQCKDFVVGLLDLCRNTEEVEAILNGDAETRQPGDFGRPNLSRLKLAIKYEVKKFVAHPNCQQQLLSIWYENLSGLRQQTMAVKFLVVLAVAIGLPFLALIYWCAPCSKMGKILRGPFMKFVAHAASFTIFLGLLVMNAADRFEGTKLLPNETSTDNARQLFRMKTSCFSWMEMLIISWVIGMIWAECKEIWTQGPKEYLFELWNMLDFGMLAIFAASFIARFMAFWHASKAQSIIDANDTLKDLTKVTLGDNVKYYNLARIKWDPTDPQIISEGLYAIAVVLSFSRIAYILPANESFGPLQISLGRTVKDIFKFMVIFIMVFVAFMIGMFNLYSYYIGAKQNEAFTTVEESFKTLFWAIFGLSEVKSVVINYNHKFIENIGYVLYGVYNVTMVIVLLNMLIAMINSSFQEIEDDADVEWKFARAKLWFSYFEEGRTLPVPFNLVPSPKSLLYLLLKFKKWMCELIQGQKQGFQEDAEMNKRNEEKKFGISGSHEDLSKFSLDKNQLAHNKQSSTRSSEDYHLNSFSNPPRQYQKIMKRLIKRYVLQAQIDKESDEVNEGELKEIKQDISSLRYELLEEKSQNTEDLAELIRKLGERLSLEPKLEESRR
TRPC4 agonist: activators of mouse TRPC4 channel, primary screen, Fluo4 calcium, HEK293 TRPC4beta/mu-opioid cells | Short transient receptor potential channel 4 (Mus musculus), Q9QUQ5 | Fluo4 calcium fluorescence; hits give high values | B-score at 10 µM | 310,000 tested, 0.49% active | AID 2237, 2010;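 active = B-score above 5 SD of library B-scores, and initial fluorescence ratio not above library mean plus 5 SD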;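 also: positive B-score marks a calcium rise read as TRPC4 activation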
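Material: HEK293 stable line with TRPC4beta plus mu-opioid receptor; technique: Fluo4 calcium-sensitive dye fluorescence, kinetic, 1 Hz baseline; timing: Fluo4 dye loading 45 min at room temperature, 110 s recording; controls: assay buffer as low control, maximal DAMGO as high control; read-out: integrated baseline-normalised fluorescence ratio, converted to per-well B score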
Kir21 inh: inhibitors of mouse Kir2.1 inward-rectifier potassium channel | Inward rectifier potassium channel 2 (Mus musculus), P35561 | HEK293-Kir2.1, FluxOR thallium flux fluorescence; hits give low values | B-score at 10 µM | 310,000 tested, 0.85% active;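 active = fluorescence ratio B-score at or below minus 3 SD of library scores, with starting-brightness B-score within 2 SD, cut at about -4.2 in these data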;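 also: channel flux triggered by added potassium and thallium sulfate stimulus; B-score of peak minus minimum fluorescence over baseline after thallium stimulus; more negative B-score means stronger Kir2.1 block with less thallium influx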
TRPC6 act: mouse TRPC6 channel activators, primary screen, cell-based, HEK293, membrane potential dye | Short transient receptor potential channel 6 (Mus musculus), Q61143 | HEK293-TRPC6 membrane potential dye fluorescence; hits give high values | B-score at 10 µM | 310,000 tested, 0.13% active | AID 2550, 2010;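 active = B-score of the integrated fluorescence ratio above library mean plus 3 SD, and starting fluorescence ratio within library mean plus 5 SD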;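 also: higher score means more depolarization so channel activation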
TRPC4 PAM: positive allosteric modulators of TRPC4, primary screen, cell-based, mouse TRPC4beta, HEK293 mu-opioid, Fluo-4 calcium. B-score at 10 µM. DAMGO EC20, Fluo-4 Ca2+ flux; hits give high values. 310,000 tested, 0.42% active;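 active = B-score of calcium response area above 5 SD of library B-scores, with initial fluorescence ratio within 5 SD of library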
TRPC4 block: inhibitors of mouse TRPC4 channel, primary screen, Fluo4 calcium, HEK293 TRPC4beta/mu-opioid cells. Short transient receptor potential channel 4 (Mus musculus), Q9QUQ5. DAMGO-evoked Fluo4 calcium flux; hits give low values. B-score at 10 µM. 300,000 tested, 0.39% active. AID 2247, 2010;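 active = B-score over 3 SD under the library average, no early fluorescence shift, positive overall ratio signal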
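Assay system: TRPC4beta/mu-opioid receptor HEK293 cell line; compound dosing: single concentration per test compound; detection: Fluo4 Ca2+ flux fluorescence; evaluation: per-well B score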
TRPC4 spec 2: second check of whether TRPC6 inhibitors also affect mouse TRPC4; shares compounds with TRPC6 inhibitor; HEK293 TRPC4/MOR, membrane potential dye fluorescence; channel activated by saturating DAMGO dose; inhibition, % at 10 µM; 920 tested, 42% active; AID 2776;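 active = compounds whose fluorescence signal differed from control wells by over 3 SD, either direction, in both duplicate plates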
TRPC4 spec: mouse TRPC4 modulation by TRPC6 hits, confirmation, selectivity assay for TRPC6 inhibitor project, cell-based, HEK293 TRPC4/mu-opioid, membrane potential dye; membrane potential fluorescence; activity change, negative = inhibition, % at 10 µM; 920 tested, 61% active; shares compounds with TRPC6 inhibitor; AID 2777, 2010;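 active = rise or fall in signal beyond 3 SD of buffer-only wells in both replicate plates, either sign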;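 also: integrated kinetic ratio of fluorescence range over baseline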
HEK293 MPD ctr 2-1: nonspecific membrane potential effects, parental HEK293, confirmation, counter-screen for TRPC6 inhibitor project, cell-based, second counter screen; parental HEK293 membrane potential dye fluorescence; maximal acetylcholine challenge after compound addition; signal change vs control, % at 10 µM; 920 tested, 31% active; shares compounds with TRPC6 inhibitor;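 active = membrane potential signal moving either way by over 3 SD of the maximum-effect control, in both duplicate plates, meaning non-specific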
HEK293 MPD ctr-1: membrane potential modulation in parental HEK293, confirmation, counter-screen for TRPC6 inhibitor project, cell-based; shares compounds with TRPC6 inhibitor; parental HEK293 membrane potential dye fluorescence; membrane potential signal change, % at 10 µM; 920 tested, 60% active; AID 2780, 2010;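 active = membrane potential signal shifting up or down by more than 3 SD of buffer-only wells, on both duplicate plates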
HEK293 MPD ctr-2: parental HEK293 membrane potential modulation, confirmation, counter-screen for TRPC6 modulator project, cell-based; shares compounds with TRPC6 inhibitor; membrane potential dye fluorescence; membrane potential signal change, % at 10 µM; 2,400 tested, 51% active; AID 488924, 2010;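 active = membrane potential signal moves up or down beyond 5 SD from buffer-only wells, on both duplicate plates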
HEK293 MPD ctr 2-2: second check of TRPC6 modulator effects in parental HEK293 cells. shares compounds with TRPC6 inhibitor. membrane potential dye fluorescence; after compound, maximal acetylcholine stimulation. 2,400 tested, 14% active. inhibition, % at 10 µM;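 active = membrane potential signal drops by more than 5 SD from the mean control signal, in both duplicate plates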
TRPC4 ctr mod: TRPC4 modulation by TRPC6 hit compounds, confirmation, selectivity assay for TRPC6 modulator project, cell-based, HEK293 TRPC4/mu-opioid, membrane potential dye, mouse. 2,400 tested, 69% active. membrane potential fluorescence. percent change from control (negative = decrease, positive = increase), % at 10 µM. shares compounds with TRPC6 inhibitor. AID 488927, 2010;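 active = membrane potential signal moved up or down beyond 5 SD of buffer control wells, in both duplicate plates, actives on both sides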
TRPC4 ctr inh 2: second check of whether TRPC6 modulators also affect mouse TRPC4; shares compounds with TRPC6 inhibitor; 2,400 tested, 55% active; HEK293 TRPC4/mu-opioid, membrane potential dye fluorescence; stimulated with maximal-effect DAMGO; inhibition, % at 10 µM;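 active = drop in membrane potential signal beyond 5 SD of the control wells in both duplicate plates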;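 also: TRPC4 counter screen for TRPC6 hits run under conditions tuned for TRPC6 not TRPC4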
TRPC6 inh conf: mouse TRPC6 channel inhibitors, confirmation, HEK293 cells, membrane potential dye, duplicate | shares compounds with TRPC6 inhibitor | ACh-evoked depolarization | inhibition, % at 10 µM | 3,300 tested, 43% active;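 active = fluorescence ratio falls more than 5 SD below the full-stimulation control mean, in both duplicate runs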;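 also: integrated fluorescence ratio of peak minus minimum over baseline after agonist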
TRPC6 act conf: mouse TRPC6 channel activators, confirmation, HEK293 cells, membrane potential dye, duplicate; shares compounds with TRPC6 inhibitor; HEK293-TRPC6 membrane potential dye fluorescence, FDSS; activation, % at 10 µM; 2,800 tested, 11% active; AID 488961, 2010;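 active = ratio signal rise beyond 5 SD above unstimulated control wells' mean, seen in both duplicate runs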
Of the large screens only hits and unclear results are named; the others gave an inactive call (follow-up assays come after a bar, where shown). This is a sample that favours compounds with a hit; in the whole collection about 2.9% have one here.

O=C1C2CCN(CC2)C1Cc1ccc(OCc2ccccc2)cc1 (stereo not given)	none
C[N+](C)(N)CCOC(=O)C(O)(c1ccccc1)C1CCCCC1 (stereo not given)	TRPC6 inhibitor -9.56 | TRPC4 spec 2 inactive | TRPC4 spec inactive | HEK293 MPD ctr 2-1 -39.0% | HEK293 MPD ctr-1 inactive | TRPC6 inh conf 89.0% | TRPC6 act conf inactive
Cc1cc(C)c2c(ccc3cccc[n+]32)c1	TRPC6 inhibitor -7.62 | HEK293 MPD ctr-2 -260.0% | HEK293 MPD ctr 2-2 96.0% | TRPC4 ctr mod -39.5% | TRPC4 ctr inh 2 59.5% | TRPC6 inh conf 69.0% | TRPC6 act conf inactive
CCCCOc1ccc(CCN)cc1Cl	TRPC6 inhibitor -6.37, TRPC4 PAM 14 | HEK293 MPD ctr-2 82.5% | HEK293 MPD ctr 2-2 inactive | TRPC4 ctr mod inactive | TRPC4 ctr inh 2 52.5% | TRPC6 inh conf 59.5%
O=c1[nH]c(=O)n(C2CCCCC2)c(O)c1/C=C/C=Nc1ccccc1	none
O=C(O)COc1ccc(Cl)cc1Cl	none
CN1CCC(N(C)c2nc(-c3ccccc3)nc3ccccc23)CC1	TRPC6 inhibitor -7.61, TRPC4 PAM 15 | HEK293 MPD ctr-2 -305.5% | HEK293 MPD ctr 2-2 87.5% | TRPC4 ctr mod -54.0% | TRPC4 ctr inh 2 65.5% | TRPC6 inh conf 74.5% | TRPC6 act conf inactive
N#CCC(=O)NN1Cc2ccccc2C1=N	none
CCCC/C(=N/O)c1c(C)[nH]c2ccccc12	TRPC6 inhibitor -9.52 | TRPC4 spec 2 inactive | TRPC4 spec -13.0% | HEK293 MPD ctr 2-1 inactive | HEK293 MPD ctr-1 -142.5% | TRPC6 inh conf inactive | TRPC6 act conf inactive
Cc1ccc(CN2C3CCCC2CC(NC(=O)Nc2cccc(F)c2)C3)cc1 (stereo not given)	TRPC6 inhibitor -6.49, TRPC4 agonist 53 | HEK293 MPD ctr-2 inactive | HEK293 MPD ctr 2-2 inactive | TRPC4 ctr mod 26.5% | TRPC4 ctr inh 2 95.5% | TRPC6 inh conf 49.0%
COC(=O)C1=C(c2cc3ccccc3s2)C[C@@H]2CC[C@H]1N2C(=O)NCCNC(C)=O	none
CC[N+](CC)(CC)CCCOC(=O)C(O)(c1ccccc1)C1CCCCC1 (stereo not given)	TRPC6 inhibitor -11.8 | TRPC4 spec 2 inactive | TRPC4 spec inactive | HEK293 MPD ctr 2-1 -39.5% | HEK293 MPD ctr-1 inactive | TRPC6 inh conf 97.4% | TRPC6 act conf inactive
Cc1cccc(OP(=O)(Oc2ccccc2)OC(c2ccccc2)C(F)(F)F)c1 (stereo not given)	none
Cc1ccccc1N1CCN(C2CCCN(C(=O)Cc3c(C)noc3C)C2)CC1 (stereo not given)	none
N=C1c2ccccc2CN1c1ncccn1	TRPC6 inhibitor -7.28 | HEK293 MPD ctr-2 inactive | HEK293 MPD ctr 2-2 inactive | TRPC4 ctr mod -11.0% | TRPC4 ctr inh 2 inactive | TRPC6 inh conf inactive | TRPC6 act conf inactive
Clc1ccc2sc(C3CCNCC3)nc2c1	TRPC6 inhibitor -6.02, TRPC4 agonist 187 | HEK293 MPD ctr-2 inactive | HEK293 MPD ctr 2-2 inactive | TRPC4 ctr mod 47.0% | TRPC4 ctr inh 2 52.5% | TRPC6 inh conf inactive | TRPC6 act conf inactive
Fc1cccc(CN2CCN(c3ccc(Cl)cc3)CC2)c1	TRPC6 inhibitor -7.07 | TRPC4 spec 2 inactive | TRPC4 spec inactive | HEK293 MPD ctr 2-1 inactive | HEK293 MPD ctr-1 inactive | TRPC6 inh conf inactive | TRPC6 act conf inactive
OC(CC#CCN1CCCCCC1)(c1ccccc1)C1CCCC1 (stereo not given)	none
Cc1cc(N2CCN(C)CC2)nc2ccccc12	none
CC(C)c1ccc(NC(=O)CCNC(=O)N2C[C@H]3C[C@@H](C2)c2cccc(=O)n2C3)cc1	none
Cc1cc(C)c(Cn2c(C(=O)O)c(C=O)c3ccccc32)c(C)c1	none
CC1(C(O)(C#CCN2CCCCC2)c2ccccc2)CCCC1 (stereo not given)	TRPC6 inhibitor -7.06 | HEK293 MPD ctr-2 141.5% | HEK293 MPD ctr 2-2 105.5% | TRPC4 ctr mod 26.5% | TRPC4 ctr inh 2 44.5% | TRPC6 inh conf 91.0%
CCCCC/C(=N/O)c1c(C)[nH]c2ccccc12	none
